Assay results reported in ChEMBL document CHEMBL1153844, “Synthesis, crystal structure and anti-inflammatory properties of curcumin analogues” (2009).
Active and inactive are the calls of the source. The calls are words filed in the database; no cut-off is given here.

Legend:
J774.A1 [1] = assay: Antiinflammatory activity in mouse J774A1 cells assessed as inhibition of LPS-induced TNFalpha production at 10 uM preincubated for 3 hrs before LPS challenge measured after 21 hrs by ELISA; type: functional, cell-based
How it was run: (§1)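 J774A.1 mouse macrophage-like cells were plated overnight in DMEM with 10% FBS and penicillin/streptomycin at 1.2 × 10⁶/plate, 37 °C, 5% CO₂. They were pretreated 3 h with compound or vehicle, then given LPS for 21 h. TNF-α or IL-6 in the medium was measured by ELISA and normalized to total protein of the lysed cell pellet. Values are percent of LPS control, from three independent experiments (mean ± S.E.).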

J774.A1 [2] = assay: Antiinflammatory activity in mouse J774A1 cells assessed as inhibition of LPS-induced IL6 production at 10 uM preincubated for 3 hrs before LPS challenge measured after 21 hrs by ELISA; type: functional, cell-based; how it was run: as §1
J774.A1 [3] = assay: Enhancement of LPS-induced TNFalpha production in mouse J774A1 cells at 10 uM preincubated for 3 hrs before LPS challenge measured after 21 hrs by ELISA; type: functional, cell-based; how it was run: as §1
J774.A1 [4] = assay: Enhancement of LPS-induced IL6 production in mouse J774A1 cells at 10 uM preincubated for 3 hrs before LPS challenge measured after 21 hrs by ELISA; type: functional, cell-based; how it was run: as §1
J774.A1 [5] = assay: Antiinflammatory activity in mouse J774A1 cells assessed as inhibition of LPS-induced IL6 production at 10 uM preincubated for 3 hrs before LPS challenge measured after 21 hrs by ELISA relative to control; type: functional; how it was run: as §1
J774.A1 [6] = assay: Antiinflammatory activity in mouse J774A1 cells assessed as inhibition of LPS-induced TNFalpha production at 10 uM preincubated for 3 hrs before LPS challenge measured after 21 hrs by ELISA relative to control; type: functional; how it was run: as §1

| SMILES | Activity (J774.A1 [1]) | Activity (J774.A1 [2]) | further results |
| --- | --- | --- | --- |
| COc1cc(/C=C2\CCC/C(=C\c3ccc(O)c(OC)c3)C2=O)ccc1O | Active | Active | – |
| O=C1/C(=C/c2ccc(O)cc2)CCC/C1=C\c1ccc(O)cc1 | Active | Active | – |
| O=C(/C=C/c1ccc(O)cc1)/C=C/c1ccc(O)cc1 | – | – | Activity (J774.A1 [3]): Active; Activity (J774.A1 [4]): Active |
| COc1cc(/C=C/C(=O)/C=C/c2ccc(O)c(OC)c2)ccc1O | Active | Active | – |
| O=C1/C(=C/c2ccc(F)cc2)CCC/C1=C\c1ccc(F)cc1 | – | – | inhibition at 10 µM (J774.A1 [5]): 54.8%; inhibition at 10 µM (J774.A1 [6]): 65.3% |
| COc1cc(/C=C2\CC/C(=C\c3ccc(O)c(OC)c3)C2=O)ccc1O | Active | Active | – |
